Laboratory results: ChEMBL document CHEMBL5104181, “Development of Hydrogen Sulfide-Releasing Carbonic Anhydrases IX- and XII-Selective Inhibitors with Enhanced Antihyperalgesic Action in a Rat Model of Arthritis” (J Med Chem, 2022)
Calls of active or inactive are those of the source. No cut-off for these calls is given here.

Assays:
[1] = target: Carbonic anhydrase 12 (Homo sapiens, UniProt O43570); test: Inhibition of recombinant human CA12 pre-incubated for 15 mins by phenol red dye based stopped flow CO2 hydration assay
[2] = target: Carbonic anhydrase 2 (Homo sapiens, UniProt P00918); test: Inhibition of recombinant human CA2 pre-incubated for 15 mins by phenol red dye based stopped flow CO2 hydration assay
[3] = target: Carbonic anhydrase 9 (Homo sapiens, UniProt Q16790); test: Inhibition of recombinant human CA9 pre-incubated for 15 mins by phenol red dye based stopped flow CO2 hydration assay
[4] = target: Carbonic anhydrase 4 (Homo sapiens, UniProt P22748); test: Inhibition of recombinant human CA4 pre-incubated for 15 mins by phenol red dye based stopped flow CO2 hydration assay
[5] = target: Carbonic anhydrase 1 (Homo sapiens, UniProt P00915); test: Inhibition of recombinant human CA1 pre-incubated for 15 mins by phenol red dye based stopped flow CO2 hydration assay
[6] = test system: Liver; test: Induction of H2S release in rat liver microsomes assessed as half life of H2S release at 150 uM incubated for 90 mins by methylene blue based UV-Vis spectrophotometer analysis; assay type: functional; conditions: Homogenate, in the assay text read “rat liver homogenate” for “rat liver microsomes”
Outline: (§1)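 Rat liver homogenized 1/20 w/v in ice-cold 50 mM potassium phosphate pH 7.4, diluted further 1:10; compound 150 μM final (30 mM DMSO stock) in airtight vials at 37 °C, 0–90 min. H2S trapped with zinc acetate, proteins precipitated with TCA, then N,N-dimethyl-p-phenylenediamine/FeCl3; methylene blue A667 after 30 min at 25 °C; Na2S calibration 1–250 μM; compound-free baseline; triplicate.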

[7] = Toxicity in Sprague-Dawley rat model of complete freund's adjuvant-induced arthritis assessed as effect on autonomical parameters at 30 mg/kg, po measured for 24 hrs by Irwin test; assay type: organism-based; conditions: in vivo
Outline: (§2)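 Single oral 30 mg/kg dose (1% CMC suspension) in CFA-arthritic Sprague Dawley rats; animals observed 24 h. Irwin screen in individual transparent cage scoring 26 autonomic, behavioral and neurological parameters; some signs recorded as present/absent, skin colour qualitatively, others semiquantitatively on observer scales (0 to +4, −4 to 0, or −4 to +4).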

[8] = test system: Rattus norvegicus; test: (§3) Antinociceptive activity against complete freund's adjuvant-induced arthritic Sprague-Dawley rat model assessed as increase in weight tolerated on ipsilateral paw at 10 to 30 mg/kg, po administered as single dose starting from day 14 post CFA injection and measured after 15 to 45 mins by Paw pressure test; assay type: functional, organism-based; conditions: dose 10-30 mg/kg, time lower 15.0 min, time upper […]
[9] = test system: Liver; test: Induction of H2S release in rat liver microsomes assessed as Cmax of H2S release at 150 uM measured after 90 mins by methylene blue based UV-Vis spectrophotometer analysis; assay type: functional; conditions: Homogenate, in the assay text read “rat liver homogenate” for “rat liver microsomes”; outline: as §1
[10] = test system: Liver; test: Induction of H2S release in rat liver microsomes at 150 uM incubated for 90 mins by methylene blue based UV-Vis spectrophotometer analysis; assay type: functional; conditions: Homogenate, in the assay text read “rat liver homogenate” for “rat liver microsomes”; outline: as §1
[11] = Toxicity in Sprague-Dawley rat model of complete freund's adjuvant-induced arthritis assessed as effect on behavioral parameters at 30 mg/kg, po measured for 24 hrs by Irwin test; assay type: organism-based; conditions: in vivo; outline: as §2
[12] = test system: Rattus norvegicus; test: as §3, with “reduction” for “increase”, “mechanical hyperalgesia induced hypersensitivity” for “weight tolerated on ipsilateral paw”, “upto 75” for “after 15 to 45”; assay type: functional, organism-based; conditions: dose 10-30 mg/kg
[13] = Toxicity in Sprague-Dawley rat model of complete freund's adjuvant-induced arthritis assessed as effect on neurological parameters at 30 mg/kg, po measured for 24 hrs by Irwin test; assay type: organism-based; conditions: in vivo; outline: as §2
[14] = test system: Rattus norvegicus; test: (§4) Antinociceptive activity against complete freund's adjuvant-induced arthritic Sprague-Dawley rat model assessed as reduction in spontaneous pain by measuring difference in weight tolerance on contralateral and ipsilateral paw at 10 mg/kg, po administered as single dose starting from day 14 post CFA injection and measured upto 75 mins by Incapacitance test; assay type: functional, organism-based
Outline: (§5)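 Sprague Dawley rats 200–250 g, CFA 50 μL intra-articular into left tibiotarsal joint on day 0 (saline controls). On day 14, single oral dose in 1% CMC (hybrids 1, 10, 30 mg/kg; single agents 13.23 or 17.71 mg/kg). Incapacitance apparatus, rats on hind paws on 65° inclined plane; Δ weight = contralateral minus ipsilateral load over time; 8 rats, two experimental sets, mean (SEM).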

[15] = test system: Rattus norvegicus; test: as §3, with “13.23” for “10 to 30”; assay type: functional, organism-based; conditions: time lower 15.0 min, time upper […]
[16] = test system: Liver; test: Induction of H2S release in rat liver microsomes assessed as Cmax of H2S release at 150 uM measured after 20 mins by methylene blue based UV-Vis spectrophotometer analysis; assay type: functional; conditions: Homogenate, in the assay text read “rat liver homogenate” for “rat liver microsomes”; outline: as §1
[17] = test system: Rattus norvegicus; test: as §4, with “13.23” for “10”, “after 15 to 30” for “upto 75”; assay type: functional, organism-based; conditions: time 15-30 min; outline: as §5
[18] = test system: Rattus norvegicus; test: as §4, with “paw” for “paw at 10 mg/kg, po”, “administered orally” for “administered”, “after 30 to 45” for “upto 75”; assay type: functional, organism-based; conditions: dose 1-30 mg/kg, route po, time lower 30.0 min, time upper […], DDE = dose-dependent effect; outline: as §5

Carbonic anhydrase 12, sequence (O43570 whole entry): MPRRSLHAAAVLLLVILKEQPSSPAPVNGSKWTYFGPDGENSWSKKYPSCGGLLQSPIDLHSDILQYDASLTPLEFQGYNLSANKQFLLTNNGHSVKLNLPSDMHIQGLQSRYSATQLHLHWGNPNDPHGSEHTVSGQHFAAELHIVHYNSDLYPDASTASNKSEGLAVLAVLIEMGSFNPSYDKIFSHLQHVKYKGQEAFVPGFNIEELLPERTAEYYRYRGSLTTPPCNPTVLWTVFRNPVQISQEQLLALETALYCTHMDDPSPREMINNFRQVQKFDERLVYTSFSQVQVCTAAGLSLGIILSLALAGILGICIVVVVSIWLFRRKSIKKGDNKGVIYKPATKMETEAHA
Carbonic anhydrase 1, sequence (P00915 whole entry): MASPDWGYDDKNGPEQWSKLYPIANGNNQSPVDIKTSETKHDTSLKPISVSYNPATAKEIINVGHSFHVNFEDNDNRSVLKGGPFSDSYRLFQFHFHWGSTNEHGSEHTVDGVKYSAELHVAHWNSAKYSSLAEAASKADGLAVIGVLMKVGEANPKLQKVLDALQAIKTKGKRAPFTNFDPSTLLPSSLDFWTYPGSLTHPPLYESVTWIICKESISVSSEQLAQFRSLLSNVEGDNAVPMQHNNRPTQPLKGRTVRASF
Carbonic anhydrase 4, sequence (P22748 whole entry): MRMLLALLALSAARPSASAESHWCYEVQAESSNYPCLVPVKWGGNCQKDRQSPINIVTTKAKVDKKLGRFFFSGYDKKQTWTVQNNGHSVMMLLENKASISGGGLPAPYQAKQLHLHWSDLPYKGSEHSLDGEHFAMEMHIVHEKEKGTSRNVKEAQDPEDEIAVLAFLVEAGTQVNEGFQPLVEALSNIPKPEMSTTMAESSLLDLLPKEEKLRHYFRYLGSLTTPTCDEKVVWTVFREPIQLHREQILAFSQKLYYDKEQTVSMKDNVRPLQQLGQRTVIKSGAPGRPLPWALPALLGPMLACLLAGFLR

Row | Compound | Ki [1] [nM] | Ki [2] [nM] | Ki [3] [nM] | Ki [4] [nM] | Ki [5] [nM] | T1/2 [6] [min] | Activity [7] | Activity [8] | Cmax [9] [µM] | Activity [10] | Activity [11] | Activity [12] | Activity [13] | Activity [14] | Activity [15] | Cmax [16] [µM] | Activity [17] | Activity [18]
1 | COc1ccc(CN(CCc2ccc(S(N)(=O)=O)cc2)C(=O)c2ccc(-c3cssc3=S)cc2)cc1OC | 8.9 | 218 | 18.6 | 293 |  |  |  |  |  |  |  |  |  |  |  |  |  | 
2 | NS(=O)(=O)c1ccc(CCN(Cc2ccc(F)cc2)C(=O)c2ccc(-c3cssc3=S)cc2)cc1 | 65.3 | 600 | 46.3 | > 10000 | 5320 |  |  |  |  |  |  |  |  |  |  |  |  | 
3 | NS(=O)(=O)c1ccc(CCN(Cc2cccc3ccccc23)C(=O)c2ccc(-c3cssc3=S)cc2)cc1 | 7 | 4460 | 15.6 | 244 | > 10000 | 4.3 | Non-Toxic | Active | 7.9 | Active | Non-Toxic | Active | Non-Toxic | Active |  |  |  | 
4 | NS(=O)(=O)c1ccc(CCNCc2cccc3ccccc23)cc1 |  |  | 45.3 |  |  |  |  |  |  |  |  |  |  |  |  |  |  | 
5 | O=C(O)c1ccc(-c2cssc2=S)cc1 |  |  |  |  |  | 3.1 |  |  |  | Active |  |  |  |  | Active | 12.1 | Active | 
6 | NS(=O)(=O)c1ccc(CCN(CCc2ccccc2)C(=O)c2ccc(-c3cssc3=S)cc2)cc1 | 9.6 | 661 | 126 | 243 | 4390 |  |  |  |  |  |  |  |  |  |  |  |  | 
7 | NS(=O)(=O)c1ccc(CCN(Cc2ccc(Br)cc2)C(=O)c2ccc(-c3cssc3=S)cc2)cc1 | 12.9 | 3660 | 19.1 | 1040 | 7700 |  |  |  |  |  |  |  |  |  |  |  |  | 
8 | COc1ccc(CN(CCc2ccc(S(N)(=O)=O)cc2)C(=O)c2ccc(-c3cssc3=S)cc2)cc1 | 76.4 | 589 | 50.3 | 1590 | 2210 |  |  |  |  |  |  |  |  |  |  |  |  | 
9 | NS(=O)(=O)c1ccc(CCN(Cc2csc3ccccc23)C(=O)c2ccc(-c3cssc3=S)cc2)cc1 | 8 | 2480 | 2.4 | 48 | > 10000 | 4.3 | Non-Toxic | Active | 7.9 | Active | Non-Toxic | Active | Non-Toxic |  |  |  |  | Dde
